Test results taken from ChEMBL document CHEMBL1154279, “Cytotoxic compounds from the stems of Cinnamomum tenuifolium” (J Nat Prod, 2009).
pEC50, pIC50: −log10 of the molar value. Activity calls are given as the source filed them. No cut-off for these calls is given here.

What was measured:
DU-145 [1] = test: Cell cycle arrest in human DU145 cells assessed as accumulation of cells at G1 phase at 100 uM after 24 hrs using propidium iodide stain by flow cytometry; assay type: functional
Summary of the method: (§1)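 DU145 cells treated with 1, 5, 10 or 100 µM for 24 or 72 h; vehicle 1% DMSO in water. Adherent and floating cells pooled, fixed in PBS-MeOH (1:2) at 4 °C for at least 18 h, then stained 30 min at room temperature in the dark with propidium iodide 50 µg/mL plus RNase A 50 µg/mL. Flow cytometry, excitation 488 nm, emission above 580 nm, doublets gated out. Sub-G1 region taken as DNA damage; at least three runs.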

DU-145 [2] = test: Induction of apoptosis in human DU145 cells assessed as increase in intracellular ROS level at 10 uM by DCHF-DA assay; assay type: functional, cell-based
DU-145 [3] = test: Induction of apoptosis in human DU145 cells assessed as caspase9 activation by ELISA; assay type: functional, cell-based; conditions: TDE = time-dependent effect
Summary of the method: (§2)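 DU145 cells treated with 10 µM for 1, 3, 6, 12 and 24 h and lysed. Lysate (60 µg) incubated with Ac-DEVD-pNA or Ac-LEHD-pNA in PIPES buffer pH 7.2 at 37 °C for 1 h in the dark. pNA release read at 405 nm and expressed as percent change against untreated control.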

DU-145 [4] = test: Cell cycle arrest in human DU145 cells assessed as accumulation of cells at sub-G1 phase at 5 uM after 24 hrs using propidium iodide stain by flow cytometry; assay type: functional; summary of the method: as §1
DU-145 [5] = test: Increase in the ratio of cytochrome C concentration from cytosol to mitochondria in human DU145 cells at 100 uM after 24 hrs by ELISA; assay type: functional, cell-based
Summary of the method: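 DU145 cells given 100 µM or DMSO vehicle for 6–24 h at 37 °C. Cytosolic fraction released with digitonin buffer on ice for 5 min; mitochondrial fraction taken by Triton/deoxycholate/SDS lysis and a 10000g spin. Cytochrome c in each fraction measured by ELISA and expressed as a cytosol/mitochondria ratio; three experiments, ANOVA with Dunnett's test.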

DU-145 [6] = test: Cell cycle arrest in human DU145 cells assessed as accumulation of cells at G2/M phase at 100 uM after 72 hrs using propidium iodide stain by flow cytometry; assay type: functional; summary of the method: as §1
DU-145 [7] = test: Cell cycle arrest in human DU145 cells assessed as accumulation of cells at S phase at 5 uM after 24 hrs using propidium iodide stain by flow cytometry; assay type: functional; summary of the method: as §1
DU-145 [8] = test: Cell cycle arrest in human DU145 cells assessed as accumulation of cells at G1 phase at 10 uM after 24 hrs using propidium iodide stain by flow cytometry; assay type: functional; summary of the method: as §1
DU-145 [9] = test: Cell cycle arrest in human DU145 cells assessed as accumulation of cells at G2/M phase at 10 uM after 72 hrs using propidium iodide stain by flow cytometry; assay type: functional; summary of the method: as §1
DU-145 [10] = test: Cell cycle arrest in human DU145 cells assessed as accumulation of cells at S phase at 10 uM after 24 hrs using propidium iodide stain by flow cytometry; assay type: functional; summary of the method: as §1
DU-145 [11] = test: Cell cycle arrest in human DU145 cells assessed as accumulation of cells at G1 phase at 5 uM after 72 hrs using propidium iodide stain by flow cytometry; assay type: functional; summary of the method: as §1
DU-145 [12] = test: Antiproliferative activity in human DU145 cells at 10 uM after 24 hrs by XTT assay in the presence of Ac-DEVD-CMK; assay type: functional, cell-based
Summary of the method: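 DU145 cells pretreated 60 min with 50 µM Ac-DEVD-CMK or 50 µM Ac-LEHD-CMK, then exposed to 10 µM compound for 24 h (vehicle 1% DMSO in water). Proliferation read by XTT: labeling mixture added for 4 h at 37 °C, OD 450 nm (reference 650 nm) versus control wells; mean ± SE of three experiments.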

DU-145 [13] = test: Cytotoxicity against human DU145 cells at 100 uM after 72 hrs by XTT assay; assay type: functional, cell-based
Summary of the method: (§3)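 Prostate cancer cells in RPMI-1640 with 10% FBS, 37 °C, 5% CO2, grown to 70–80% confluence and treated at 0.1–100 µM for 24, 48 and 72 h. XTT labeling for 4 h at 37 °C, absorbance 450 nm (reference 650 nm) against control wells. IC50 derived from the mean of eight wells; taxol and cisplatin served as positive controls.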

LNCaP = test: Cytotoxicity against human LNCAP cells after 72 hrs by XTT assay; assay type: functional, cell-based; conditions: 24 h, in the assay text read “after 24 hrs” for “after 72 hrs”; summary of the method: as §3
DU-145 [14] = test: Cell cycle arrest in human DU145 cells assessed as accumulation of cells at G2/M phase at 1 uM after 72 hrs using propidium iodide stain by flow cytometry; assay type: functional; summary of the method: as §1
DU-145 [15] = test: Induction of apoptosis in human DU145 cells assessed as change in cellular morphology after 24 hrs by Hoechst 33342 stainig; assay type: functional, cell-based
Summary of the method: (§4)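 DU145 cells exposed to 1 and 100 µM for 24 h, vehicle 1% DMSO. Fixed in 3.7% paraformaldehyde, stained with Hoechst 33342 (5 µg/mL) at 37 °C for 1 h and examined by fluorescence microscopy. Cells with reduced nuclear size, chromatin condensation or nuclear fragmentation scored as apoptotic.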

DU-145 [16] = test: Cell cycle arrest in human DU145 cells assessed as accumulation of cells at sub-G1 phase after 24 hrs using propidium iodide stain by flow cytometry; assay type: functional, cell-based; summary of the method: as §1
DU-145 [17] = test: Induction of apoptosis in human DU145 cells assessed as caspase9 activation after 24 hrs by ELISA; assay type: functional, cell-based; conditions: TDE = time-dependent effect; summary of the method: as §2
DU-145 [18] = test: Induction of apoptosis in human DU145 cells assessed as formation of granulation of nucleus after 24 hrs by Hoechst 33342 stainig; assay type: functional, cell-based; summary of the method: as §4
DU-145 [19] = test: Reduction of mitochondrial membrane potential in human DU145 cells using rhodamine 123 staining by spectrophotofluorimeter; assay type: functional, cell-based
Summary of the method: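 DU145 cells incubated 6, 12, 18 or 24 h with or without 10 and 100 µM, then given 10 µM rhodamine 123 in serum-free medium for 15 min at 37 °C. Collected cells read within 15 min by spectrofluorimeter (ex 495, em 520 nm); three experiments.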

DU-145 [20] = test: Cell cycle arrest in human DU145 cells assessed as accumulation of cells at sub-G1 phase at 10 uM after 72 hrs using propidium iodide stain by flow cytometry; assay type: functional; summary of the method: as §1
DU-145 [21] = test: Cell cycle arrest in human DU145 cells assessed as accumulation of cells at S phase at 5 uM after 72 hrs using propidium iodide stain by flow cytometry; assay type: functional; summary of the method: as §1
DU-145 [22] = test: Cell cycle arrest in human DU145 cells assessed as accumulation of cells at G2/M phase at 10 uM after 24 hrs using propidium iodide stain by flow cytometry; assay type: functional; summary of the method: as §1
DU-145 [23] = test: Induction of apoptosis in human DU145 cells assessed as PARP activation at 100 uM by ELISA; assay type: functional, cell-based

CCCCCCCCCCCCCCCCCCCCCCCC/C=C(/C(=O)OC)[C@@H](O)C(C)=O [SECOTENUIFOLIDE A]
Activity (DU-145 [1]): 35.57% | Activity (DU-145 [2]): Active | Activity (DU-145 [3]): tde | Activity (DU-145 [4]): 19.02% | Activity (DU-145 [5]): Active | Activity (DU-145 [6]): 30% | Activity (DU-145 [7]): 4.96% | Activity (DU-145 [8]): 36.97% | Activity (DU-145 [9]): 30.83% | Activity (DU-145 [10]): 3.8% | Activity (DU-145 [11]): 48.96% | Activity (DU-145 [12]): inactive | Activity (DU-145 [13]): Active | pEC50 (LNCaP): > 5.15 | pIC50 (LNCaP): 5.17 | Activity (DU-145 [14]): 33.68% | Activity (DU-145 [15]): Active | Activity (DU-145 [16]): Dose-dependent effect | Activity (DU-145 [17]): tde | Activity (DU-145 [18]): Active | Activity (DU-145 [19]): Active | Activity (DU-145 [20]): 16.18% | Activity (DU-145 [21]): 4.05% | Activity (DU-145 [22]): 36.57% | Activity (DU-145 [23]): Active
